From ChEMBL document CHEMBL1132576, “Tetrahydrobenzindoles: selective antagonists of the 5-HT7 receptor” (J Med Chem, 1999)

Target: T1, 5-hydroxytryptamine receptor 1A (Homo sapiens, UniProt P08908)
T1 sequence (P08908 whole entry): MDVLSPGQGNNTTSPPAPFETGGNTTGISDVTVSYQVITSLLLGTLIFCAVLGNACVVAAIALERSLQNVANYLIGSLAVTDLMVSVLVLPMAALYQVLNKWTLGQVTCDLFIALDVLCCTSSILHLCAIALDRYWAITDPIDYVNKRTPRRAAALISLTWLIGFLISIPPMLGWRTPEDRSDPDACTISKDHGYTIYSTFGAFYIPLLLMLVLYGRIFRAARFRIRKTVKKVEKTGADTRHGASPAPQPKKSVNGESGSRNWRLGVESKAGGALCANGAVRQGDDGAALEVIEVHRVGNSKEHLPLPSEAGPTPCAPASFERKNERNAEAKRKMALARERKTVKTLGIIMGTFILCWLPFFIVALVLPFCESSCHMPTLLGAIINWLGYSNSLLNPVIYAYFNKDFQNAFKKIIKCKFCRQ
Test: Compound was evaluated for its ability to displace [3H]8-OH-DPAT binding from human 5-hydroxytryptamine 1A receptor in mammalian cells
Assay type: cell-based
How it was run: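 Radioligand displacement at human recombinant 5-HT1A receptor expressed in mammalian cells, labelled with [3H]8-OH-DPAT. Affinity reported as pKi, mean of at least two determinations, each within 0.2 log unit of the mean.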

Structure (SMILES)	Ki
O=C1Nc2cccc3c2C1(CCCCN1CC=C(c2ccccc2)CC1)CCC3 (stereo not given)	170 nM

Target: 5-hydroxytryptamine receptor 7 (Homo sapiens, UniProt P34969)
Sequence (P34969 whole entry): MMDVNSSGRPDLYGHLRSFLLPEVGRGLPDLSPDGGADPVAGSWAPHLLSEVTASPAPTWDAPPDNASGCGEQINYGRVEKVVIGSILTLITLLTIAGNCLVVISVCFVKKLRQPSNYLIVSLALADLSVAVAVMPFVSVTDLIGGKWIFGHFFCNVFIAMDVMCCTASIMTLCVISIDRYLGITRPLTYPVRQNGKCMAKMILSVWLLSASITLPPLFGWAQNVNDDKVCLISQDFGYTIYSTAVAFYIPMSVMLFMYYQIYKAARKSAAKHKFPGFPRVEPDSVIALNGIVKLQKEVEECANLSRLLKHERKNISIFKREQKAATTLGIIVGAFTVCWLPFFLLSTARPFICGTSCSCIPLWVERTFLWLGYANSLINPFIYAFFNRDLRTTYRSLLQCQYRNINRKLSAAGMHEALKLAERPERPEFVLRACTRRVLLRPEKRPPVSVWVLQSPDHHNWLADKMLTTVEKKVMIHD
Test: Compound was evaluated for its ability to displace [3H]5-CT binding from cloned human 5-hydroxytryptamine 7 receptor expressed in COS-7 cells.
Assay type: cell-based
How it was run: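 Radioligand displacement of [³H]5-CT from cloned human 5-HT7 receptor expressed in COS-7 cells. Values reported as pKi, each the mean of at least two determinations, each within 0.2 log unit of the mean.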

Ki	Structure (SMILES)
3.31 nM	O=C1Nc2cccc3c2C1(CCCCN1CCN(c2ccccc2)CC1)CCC3 (stereo not given)
5.13 nM	COc1ccccc1N1CCN(CCCCC23CCCc4cccc(c42)NC3=O)CC1 (stereo not given)
5.25 nM	O=C1Nc2cccc3c2C1(CCCN1CCN(c2ccccc2)CC1)CCC3 (stereo not given)
102 nM	O=C1Nc2cccc3c2C1(CCN1CCN(c2ccccc2)CC1)CCC3 (stereo not given)
3.8 nM	N#Cc1ccccc1N1CCN(CCCCC23CCCc4cccc(c42)NC3=O)CC1 (stereo not given)
> 1000 nM	O=C1Nc2cccc3c2C1(CCCCN1CCN(C2CCCCC2)CC1)CCC3 (stereo not given)
1.86 nM	O=C1Nc2cccc3c2C1(CCCCN1CCN(c2ccccn2)CC1)CCC3 (stereo not given)

Structure (SMILES)	Ki
O=C1Nc2cccc3c2C1(CCCCN1CC=C(c2ccccc2)CC1)CCC3 (stereo not given)	2.14 nM

Target: D(2) dopamine receptor (Rattus norvegicus, UniProt P61169)
Sequence (P61169 whole entry): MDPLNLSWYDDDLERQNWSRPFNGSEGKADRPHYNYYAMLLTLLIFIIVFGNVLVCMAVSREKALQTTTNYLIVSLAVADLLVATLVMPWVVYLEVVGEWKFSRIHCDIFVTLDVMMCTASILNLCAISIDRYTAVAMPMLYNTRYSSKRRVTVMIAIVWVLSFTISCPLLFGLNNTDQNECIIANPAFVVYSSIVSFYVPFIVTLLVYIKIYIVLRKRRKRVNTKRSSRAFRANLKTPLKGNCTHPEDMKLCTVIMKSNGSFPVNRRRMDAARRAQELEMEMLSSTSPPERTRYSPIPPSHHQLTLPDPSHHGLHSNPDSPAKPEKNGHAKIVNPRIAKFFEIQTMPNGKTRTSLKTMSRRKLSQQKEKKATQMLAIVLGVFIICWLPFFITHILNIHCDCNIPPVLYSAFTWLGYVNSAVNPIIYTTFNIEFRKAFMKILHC
Test: Compound was evaluated for its ability to displace [3H]spiperone binding from Dopamine receptor D2 in rat striatum.
How it was run: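 Dopamine D2 binding was run in rat striatum with [3H]spiperone as radioligand. Values are pKi, mean of at least two determinations, each within 0.2 log unit of the mean.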

Structure (SMILES)	Ki
O=C1Nc2cccc3c2C1(CCCCN1CC=C(c2ccccc2)CC1)CCC3 (stereo not given)	105 nM

Target: 5-hydroxytryptamine receptor 6 (Homo sapiens, UniProt P50406)
Sequence (P50406 whole entry): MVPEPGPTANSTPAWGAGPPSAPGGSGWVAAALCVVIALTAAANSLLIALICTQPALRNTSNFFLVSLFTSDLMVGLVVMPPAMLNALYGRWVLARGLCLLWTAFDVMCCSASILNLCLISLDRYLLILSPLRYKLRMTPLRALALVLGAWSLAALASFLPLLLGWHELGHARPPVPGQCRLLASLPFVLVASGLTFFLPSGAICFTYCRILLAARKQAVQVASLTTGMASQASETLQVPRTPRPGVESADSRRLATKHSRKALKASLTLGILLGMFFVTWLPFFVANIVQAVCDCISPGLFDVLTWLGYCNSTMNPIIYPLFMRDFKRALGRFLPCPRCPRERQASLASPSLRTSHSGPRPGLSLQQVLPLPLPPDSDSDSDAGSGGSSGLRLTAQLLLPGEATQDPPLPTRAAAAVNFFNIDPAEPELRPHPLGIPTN
Test: Compound was evaluated for its ability to displace [3H]LSD binding from human recombinant 5-hydroxytryptamine 6 receptor
How it was run: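 Displacement of [3H]LSD from human recombinant 5-HT6 receptor expressed in mammalian cells. pKi is the mean of at least two determinations, each lying within 0.2 log unit of the mean.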

Structure (SMILES)	Ki
O=C1Nc2cccc3c2C1(CCCCN1CC=C(c2ccccc2)CC1)CCC3 (stereo not given)	525 nM

Target: Serotonin 2 (5-HT2) receptor (Rattus norvegicus, UniProt P30994+P08909+P14842)
Test: Compound was evaluated for its ability to displace [3H]ketanserin binding from […] rat cerebral cortex membranes 5-hydroxytryptamine 2 receptor
Assay type: tissue-based
How it was run: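 Displacement of [³H]ketanserin from 5-HT2 sites in rat cerebral cortex membranes. Values reported as pKi, each the mean of at least two determinations, each within 0.2 log unit of the mean.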

Log Ki	Structure (SMILES)
-7.37	O=C1Nc2cccc3c2C1(CCCCN1CCN(c2ccccc2)CC1)CCC3 (stereo not given)
-6.95	COc1ccccc1N1CCN(CCCCC23CCCc4cccc(c42)NC3=O)CC1 (stereo not given)
-7.79	O=C1Nc2cccc3c2C1(CCCN1CCN(c2ccccc2)CC1)CCC3 (stereo not given)
-8.27	O=C1Nc2cccc3c2C1(CCN1CCN(c2ccccc2)CC1)CCC3 (stereo not given)
-6.98	N#Cc1ccccc1N1CCN(CCCCC23CCCc4cccc(c42)NC3=O)CC1 (stereo not given)
> -6	O=C1Nc2cccc3c2C1(CCCCN1CCN(C2CCCCC2)CC1)CCC3 (stereo not given)
-7.27	O=C1Nc2cccc3c2C1(CCCCN1CCN(c2ccccn2)CC1)CCC3 (stereo not given)

Structure (SMILES)	Log Ki
O=C1Nc2cccc3c2C1(CCCCN1CC=C(c2ccccc2)CC1)CCC3 (stereo not given)	-7.01

Target: 5-hydroxytryptamine receptor 4 (Cavia porcellus, UniProt O70528)
Sequence (O70528 whole entry): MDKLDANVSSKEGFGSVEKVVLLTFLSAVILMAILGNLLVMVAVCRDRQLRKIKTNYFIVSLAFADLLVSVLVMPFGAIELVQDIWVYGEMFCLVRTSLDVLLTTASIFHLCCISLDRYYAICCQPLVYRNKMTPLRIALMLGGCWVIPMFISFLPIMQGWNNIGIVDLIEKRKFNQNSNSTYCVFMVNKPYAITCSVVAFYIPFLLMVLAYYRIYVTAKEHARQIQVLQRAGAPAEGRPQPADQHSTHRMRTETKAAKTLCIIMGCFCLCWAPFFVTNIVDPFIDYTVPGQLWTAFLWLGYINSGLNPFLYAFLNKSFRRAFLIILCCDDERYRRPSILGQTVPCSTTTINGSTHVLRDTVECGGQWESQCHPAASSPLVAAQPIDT
Test: Compound was evaluated for its ability to displace [3H]GR-113808 binding from 5-hydroxytryptamine 4 receptor in guinea pig striatum.
How it was run: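 Competition binding in guinea-pig striatum using [3H]GR-113808 at 5-HT4 sites. pKi is the mean of at least two determinations, each within 0.2 log unit of the mean.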

Structure (SMILES)	Ki
O=C1Nc2cccc3c2C1(CCCCN1CC=C(c2ccccc2)CC1)CCC3 (stereo not given)	> 1000 nM
